Test results as given in paper PMC10828771 (Haematologica, 2023).
Residues, ends and D or L forms follow the SMILES beside them. *: point of attachment. Cbz = O=C(OCc1ccccc1)*; CH2F = FC*

Tested on: OPM-2 cells
Experiment: Apoptosis and necroptosis inhibition assays
Assay type: cell-based, human
How it was run: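 OPM-2 cells at 250,000 cells/mL pre-incubated 1 h at 37°C in medium containing pan-caspase inhibitor Z-VAD-FMK, necroptosis inhibitor necrostatin-1s, or DMSO. Washed (PBS for Z-VAD-FMK arm), then cultured 72 h with test compound or DMSO. Viability by Zombie-aqua staining and flow cytometry. Z-VAD-FMK arm: mean ± SD of 3 independent experiments.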

SMILES	effect of pretreatment on OSU-13-mediated cell death (100 μM necrostatin-1s 1 h, then 1 μM OSU-13 72 h)	decrease of OSU-13-mediated cell death by pretreatment (100 mM Z-VAD-FMK 1 h, then 1 mM OSU-13 72 h) [%]
CN1C(=O)NC(Cc2c[nH]c3c(Cl)cccc23)C1=O (centres unmarked) [Necrostatin-1s]	no measurable effect	
COC(=O)C[C@H](NC(=O)[C@H](C)NC(=O)[C@@H](NC(=O)OCc1ccccc1)C(C)C)C(=O)CF [Z-VAD-FMK] (Cbz-Val-Ala-Asp(OMe)-CH2F)		20±6.7
